The test system of assay [1] is Haemophilus influenzae. As to the kind of experiment: Antibacterial activity against nontypeable beta-lactamase-negative ampicillin-resistant Haemophilus influenzae 4437. The assay is classed as functional. The method in brief:
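MIC by CLSI broth dilution in Haemophilus Test Medium, inoculum 10^5 CFU/ml, tested in duplicate. β-lactamase production checked by nitrocefin test.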

The subject of assay [2] is Mus musculus. As to the kind of experiment: Antiinflammatory activity against nontypeable beta-lactamase-negative ampicillin-resistant Haemophilus influenzae 4437 infected in mouse ddY assessed as decrease in neutrophil count in bronchoalveolar lavage fluid at 100 mg/kg, po bid for 3 days relative to control. Also on record: dose 100 mg/kg. The note with it: Lung. The assay is classed as functional, organism-based. The method in brief: (§1)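 Intubated ddY mice challenged intratracheally, then dosed orally twice daily from 24 h for 3 days and lavaged 12 h after the last dose (3 × 1.0 ml saline, pooled). Total cells counted with Turk stain. Differentials counted on 100 cytocentrifuged cells stained with Diff-Quick. Four experiments.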

Assay [3] relates to Mus musculus. As to the kind of experiment: Antiinflammatory activity against nontypeable beta-lactamase-negative ampicillin-resistant Haemophilus influenzae 4437 infected in mouse ddY assessed as decrease in MIP-2 level in bronchoalveolar lavage fluid at 40 mg/kg, po bid for 3 days relative to control. It is filed as functional, organism-based. Also on record: dose 40 mg/kg. The note with it: Lung. In short, it runs like this: (§2)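 Intubated ddY mice challenged intratracheally, then dosed orally twice daily from 24 h for 3 days and killed 12 h after the last dose. BAL done with 3 × 1.0 ml saline, pooled per animal. MIP-2 and IL-1β in BAL fluid measured by mouse ELISA kits. Four experiments.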

For assay [4], the system named is Haemophilus influenzae. The experiment in a line: Antibacterial activity against macrolide-resistant Haemophilus influenzae 4437 infected in NCI-H292 cells assessed as decrease in viable bacterial count at 64 ug/ml by 3-h invasion assay. The assay is classed as functional, organism-based. The method in brief: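 NCI-H292 cells in RPMI 1640 with 10% FBS, seeded at 5 × 10^5/well, then held in 0.5% FBS for 24 h at confluence. Infected with 10 µl of about 6 × 10^6 CFU/ml bacteria for 3 h at 37°C, 5% CO2. Washed, then gentamicin 200 µg/ml with drug for 2 h. Lysed in 1% Triton X-100; intracellular CFU counted on chocolate agar. Three experiments.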

Assay [5] concerns Mus musculus. The experiment in a line: Antiinflammatory activity against nontypeable beta-lactamase-negative ampicillin-resistant Haemophilus influenzae 4437 infected in mouse ddY assessed as decrease in IL1-beta level in bronchoalveolar lavage fluid at 100 mg/kg, po bid for 3 days relative to control. It is filed as functional, organism-based. Also on record: dose 100 mg/kg. The note with it: Lung. The method in brief: as §2

Assay [6] relates to Mus musculus. As to the kind of experiment: Antiinflammatory activity against nontypeable beta-lactamase-negative ampicillin-resistant Haemophilus influenzae 4437 infected in mouse ddY assessed as decrease in IL1-beta level in bronchoalveolar lavage fluid at 40 mg/kg, po bid for 3 days relative to control. The assay is classed as functional, organism-based. Also on record: dose 40 mg/kg. The note with it: Lung. In short, it runs like this: as §2

Assay [7] deals with Mus musculus. The experiment in a line: Antiinflammatory activity against nontypeable beta-lactamase-negative ampicillin-resistant Haemophilus influenzae 4437 infected in mouse ddY assessed as decrease in MIP-2 level in bronchoalveolar lavage fluid at 100 mg/kg, po bid for 3 days relative to control. It is filed as functional, organism-based. The note with it: Lung. Also on record: dose 100 mg/kg. The method in brief: as §2

In assay [8] the test system is Mus musculus. As to the kind of experiment: Antiinflammatory activity against nontypeable beta-lactamase-negative ampicillin-resistant Haemophilus influenzae infected in mouse ddY assessed as inflammatory changes in lung at 40 mg/kg, po bid for 3 days relative to control. The assay is classed as functional, organism-based. Also on record: dose 40 mg/kg. The method in brief: (§3)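 Intubated ddY mice challenged intratracheally, then dosed orally twice daily for 3 days. Lungs fixed in 10% buffered formalin, stained with hematoxylin and eosin, and examined at ×200 for inflammatory cell infiltration of alveoli and bronchioles.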

For assay [9], the system named is Haemophilus influenzae. As to the kind of experiment: Antibacterial activity against nontypeable beta-lactamase-negative ampicillin-resistant Haemophilus influenzae 4437 infected in mouse ddY assessed as decrease in viable bacterial count at 100 mg/kg, po bid for 3 days. The assay is classed as functional. In short, it runs like this:
(§4)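 Male ddY SPF mice, 6 weeks old, with a tube placed into the main bronchus 7 days before intratracheal challenge under pentobarbital. Drug given in DMSO orally twice daily from 24 h post-infection for 3 days. Mice killed 12 h after the last dose. Lungs homogenized in 1.0 ml PBS, serially diluted and plated on chocolate agar overnight at 37°C, 5% CO2. Four experiments.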

The subject of assay [10] is Mus musculus. The experiment in a line: Antiinflammatory activity against nontypeable beta-lactamase-negative ampicillin-resistant Haemophilus influenzae infected in mouse ddY assessed as inflammatory changes in lung at 100 mg/kg, po bid for 3 days relative to control. It is filed as functional, organism-based. Also on record: dose 100 mg/kg. The method in brief: as §3

Assay [11] relates to Mus musculus. As to the kind of experiment: Antiinflammatory activity against nontypeable beta-lactamase-negative ampicillin-resistant Haemophilus influenzae 4437 infected in mouse ddY assessed as decrease in neutrophil count in bronchoalveolar lavage fluid at 40 mg/kg, po bid for 3 days. The note with it: Lung. Also on record: dose 40 mg/kg. It is filed as functional, organism-based. In short, it runs like this:
as §1

In assay [12] the test system is Mus musculus. As to the kind of experiment: Antiinflammatory activity against nontypeable beta-lactamase-negative ampicillin-resistant Haemophilus influenzae 4437 infected in mouse ddY assessed as decrease in total cell count in bronchoalveolar lavage fluid at 40 mg/kg, po bid for 3 days. The assay is classed as functional, organism-based. Also on record: dose 40 mg/kg. The note with it: Lung. The method in brief:
as §1

The test system of assay [13] is Haemophilus influenzae. The experiment in a line: Antibacterial activity against nontypeable beta-lactamase-negative ampicillin-resistant Haemophilus influenzae 4437 infected in mouse ddY assessed as decrease in viable bacterial count at 40 mg/kg, po bid for 3 days. The assay is classed as functional. The method in brief: as §4
Assay [14] has as its system Mus musculus. As to the kind of experiment: Antiinflammatory activity against nontypeable beta-lactamase-negative ampicillin-resistant Haemophilus influenzae 4437 infected in mouse ddY assessed as decrease in total cell count in bronchoalveolar lavage fluid at 100 mg/kg, po bid for 3 days. The note with it: Lung. The assay is classed as functional, organism-based. Also on record: dose 100 mg/kg. The method in brief:
as §1

Molecules are shown by their SMILES. Converted amounts (≈) assume the structure as drawn. The source made the active and inactive calls. No cut-off for these calls is given here.

In ChEMBL document CHEMBL1212794, “Efficacy of clarithromycin against experimentally induced pneumonia caused by clarithromycin-resistant Haemophilus influenzae in mice” (2010) one finds MIC, Activity and log10CFU/ml data, which are given here for two molecules.

In the case of `CC1(C)S[C@@H]2[C@H](NC(=O)[C@H](N)c3ccccc3)C(=O)N2[C@H]1C(=O)O` [AMPICILLIN], the MIC in the assay with Haemophilus influenzae [1] is 16 µg/mL (≈ 45.8 µM).

Molecule `CC[C@H]1OC(=O)[C@H](C)[C@@H](O[C@H]2C[C@@](C)(OC)[C@@H](O)[C@H](C)O2)[C@H](C)[C@@H](O[C@@H]2O[C@H](C)C[C@H](N(C)C)[C@H]2O)[C@](C)(OC)C[C@@H](C)C(=O)[C@H](C)[C@@H](O)[C@]1(C)O` [CLARITHROMYCIN] showed an MIC in the assay on Haemophilus influenzae [1] of 64 µg/mL (≈ 85.6 µM). Further, the result in the assay with Mus musculus [2], with Mus musculus [3], in the assay with Haemophilus influenzae [4], with Mus musculus [5], in the assay with Mus musculus [6] and in the assay on Mus musculus [7] was Active. For the same molecule, the outcome with Mus musculus [8], in the assay on Mus musculus [10], in the assay with Mus musculus [11], in the assay with Mus musculus [12] and in the assay on Mus musculus [14] was Active. Further, the log10CFU/ml with Haemophilus influenzae [9] came to 4.6; in the assay on Haemophilus influenzae [13], 5.8.
